# Measurements of several laboratories.
# Each line is one published result; the experiments were not run side by side.
# Target: Beta-adrenergic receptor kinase 1 (GRK2, Homo sapiens, UniProt P25098)
# One construct used (P25098 1-689): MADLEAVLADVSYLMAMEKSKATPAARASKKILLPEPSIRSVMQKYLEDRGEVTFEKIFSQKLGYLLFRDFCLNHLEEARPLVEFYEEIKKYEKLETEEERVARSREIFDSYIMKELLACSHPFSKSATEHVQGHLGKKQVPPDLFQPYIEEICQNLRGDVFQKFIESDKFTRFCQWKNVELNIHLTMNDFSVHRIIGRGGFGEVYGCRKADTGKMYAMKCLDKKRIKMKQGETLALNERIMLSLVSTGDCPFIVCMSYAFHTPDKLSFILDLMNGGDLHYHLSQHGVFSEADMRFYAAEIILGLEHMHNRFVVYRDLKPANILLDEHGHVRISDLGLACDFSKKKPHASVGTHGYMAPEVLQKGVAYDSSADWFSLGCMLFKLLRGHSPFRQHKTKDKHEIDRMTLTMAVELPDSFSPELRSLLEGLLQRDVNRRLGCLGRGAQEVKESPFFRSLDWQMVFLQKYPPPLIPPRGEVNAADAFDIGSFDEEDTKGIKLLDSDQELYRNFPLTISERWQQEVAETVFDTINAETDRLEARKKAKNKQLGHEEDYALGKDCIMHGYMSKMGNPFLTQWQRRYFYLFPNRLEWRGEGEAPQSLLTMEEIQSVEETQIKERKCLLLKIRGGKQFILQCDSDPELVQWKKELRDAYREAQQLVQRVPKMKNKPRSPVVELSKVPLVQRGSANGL
SMILES,effect on,method,concentration,remaining binding
Cc1nc(C2CCN(C(=O)c3ccc(OC(F)(F)F)cc3N)CC2)c2ncc(N3CCN(C)CC3)cc2n1,cell-free assay,competition with immobilised ligand,1 µM,92%
C[C@@H](c1ccc(-n2cnc3c(N)ncnc32)cc1)N1CCc2nn(C)c(Cc3ccccc3)c2C1=O,binding,competition with immobilised ligand,0.1 µM,67%
Cc1c(NC(=O)c2cc(C(N)=O)nc3cc(F)ccc23)c(C(F)(F)F)nn1Cc1ccc(C(C)(C)C)cc1,cell-free assay,competition with immobilised ligand,1 µM,100%
O=C(NCCCN1CCOCC1)c1ccc(Nc2nccc(-c3cc4ccccc4s3)n2)cc1,binding,competition with immobilised ligand,1 µM,65%
Cc1nc(Cc2cccc(C(F)(F)F)c2)sc1-c1ccc(C(N)=O)nc1,cell-free assay,competition with immobilised ligand,1 µM,100%
CN(C)c1nccc(-c2cnc3ncccn23)n1,binding,competition with immobilised ligand,1 µM,92%
c1ccc(N2CCN(Cc3nc4ccccc4[nH]3)CC2)nc1,binding,competition with immobilised ligand,1 µM,90%
N[C@@H]1CCN(c2nccc(-c3cnn4ncccc34)n2)C1,binding,,1 µM,82%
CCCCN(CCCC)C(=O)CN1C[C@H](c2cc(OC)c3c(c2)OCO3)[C@@H](C(=O)O)[C@@H]1CC(C)(C)CCC,cell-free assay,competition with immobilised ligand,1 µM,71.8%
COc1cnc(Nc2cccc(S(N)(=O)=O)c2)nc1N1CCN(c2ccccc2)C(=O)C1,binding,competition with immobilised ligand,1 µM,68%
c1cnn2ncc(-c3ccnc(N4CCC45COC5)n3)c2c1,binding,competition with immobilised ligand,1 µM,48%
O=C(NCCCN1CCOCC1)c1ccc(Nc2ncc(Cl)c(-c3ccc(Cl)s3)n2)cc1,binding,competition with immobilised ligand,1 µM,91%
CN(CCCC(F)(F)F)c1nccc(-c2cnn3ncccc23)n1,binding,competition with immobilised ligand,1 µM,61%
COc1cnc(Nc2cccc(S(N)(=O)=O)c2)nc1N1CCN(c2ccccc2)CC1,binding,competition with immobilised ligand,1 µM,88%
C[C@H]1CCN(c2nccc(-c3cnn4ncccc34)n2)C1,binding,competition with immobilised ligand,1 µM,50%
O=C(Nc1c[nH]nc1C(=O)NC1CCNCC1)c1cc(F)cc(F)c1,binding,competition with immobilised ligand,1 µM,100%
Cc1cnn2ncc(-c3ccnc(N(C)C)n3)c2c1,binding,,1 µM,50%
c1cncc(-c2cccc(Nc3nccc(NC4CCCCC4)n3)c2)c1,binding,competition with immobilised ligand,10 µM,100%
CNC(=O)Nc1ccc2c(c1)CC[C@@]21OC(=O)N(CC(=O)N(Cc2ccc(F)cc2)[C@@H](C)C(F)(F)F)C1=O,cell-free assay,competition with immobilised ligand,1 µM,74%
O=C(c1ccc(Nc2ncc(Cl)c(-c3cc4ccccc4s3)n2)cc1)N1CCC(N2CCCC2)CC1,binding,competition with immobilised ligand,1 µM,71%
